Hits are enriched below; roughly 2.5% of the tested compounds scored in any of these assays.
DENV2 CPE rescue = DENV2-induced cell death inhibition. DENV2-infected cells, cytopathic effect rescue, plate reader. CPE inhibition, % at 9.99 µM. actives 1.7% (n = 350,000); in the data active = CPE inhibition above about 20%, passing the limit was not always enough; tested in BHK-21 cells;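 note: 0% = median of neutral control wells and 100% = median of positive control wells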
PglD DTNB = PglD (C. jejuni) enzyme inhibition | inhibition, % at 12.5 µM | purified PglD enzyme, DTNB colorimetric CoA detection | actives 0.098% (n = 360,000); in the data active = inhibition above about 16%, passing the limit was not always enough
SIRT5 block = blocks human SIRT5 desuccinylation of peptide | inhibition, % at 15 µM | actives 1.1% (n = 330,000) | AID 652115 | Purified SirT5, succinyl-peptide AMC, trypsin-coupled fluorescence; in the data active = inhibition above about 15%
E-selectin induc = E-selectin induction on HUVECs; P16581; HUVEC E-selectin immunofluorescence imaging; normalized: neutral wells 0, TNF-alpha wells 100; activation, % at 7.58 µM; actives 0.37% (n = 260,000); AID 686992;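 active = mean E-selectin-positive cell signal at least 10% of the positive control, reached in at least 60% of replicates, without over 20% cell loss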
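material = human umbilical vein endothelial cells (HUVEC), E-selectin induction | quantity = 3,000 cells/well | medium = EGM-2 growth medium on 0.1% gelatin-coated wells | technique = immunofluorescence imaging | read-out basis = % PE-positive cells | control set = TNF-alpha positive control, DMSO neutral control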
ERAP1 HTS inh = blocks human ERAP1 aminopeptidase activity; recombinant ERAP1, Leu-AMC fluorescence, 60 min; actives 0.15% (n = 340,000); inhibition, % at 10.7 µM; Q9NZ08;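 active = mean replicate inhibition of at least 30%, or all replicates individually reaching that 30% level; inactive = mean below 30% and not every replicate reaching it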;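 note: 0% = neutral control wells and 100% = L-leucinethiol positive control wells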
Target sequence (Q9NZ08 whole entry, looked up): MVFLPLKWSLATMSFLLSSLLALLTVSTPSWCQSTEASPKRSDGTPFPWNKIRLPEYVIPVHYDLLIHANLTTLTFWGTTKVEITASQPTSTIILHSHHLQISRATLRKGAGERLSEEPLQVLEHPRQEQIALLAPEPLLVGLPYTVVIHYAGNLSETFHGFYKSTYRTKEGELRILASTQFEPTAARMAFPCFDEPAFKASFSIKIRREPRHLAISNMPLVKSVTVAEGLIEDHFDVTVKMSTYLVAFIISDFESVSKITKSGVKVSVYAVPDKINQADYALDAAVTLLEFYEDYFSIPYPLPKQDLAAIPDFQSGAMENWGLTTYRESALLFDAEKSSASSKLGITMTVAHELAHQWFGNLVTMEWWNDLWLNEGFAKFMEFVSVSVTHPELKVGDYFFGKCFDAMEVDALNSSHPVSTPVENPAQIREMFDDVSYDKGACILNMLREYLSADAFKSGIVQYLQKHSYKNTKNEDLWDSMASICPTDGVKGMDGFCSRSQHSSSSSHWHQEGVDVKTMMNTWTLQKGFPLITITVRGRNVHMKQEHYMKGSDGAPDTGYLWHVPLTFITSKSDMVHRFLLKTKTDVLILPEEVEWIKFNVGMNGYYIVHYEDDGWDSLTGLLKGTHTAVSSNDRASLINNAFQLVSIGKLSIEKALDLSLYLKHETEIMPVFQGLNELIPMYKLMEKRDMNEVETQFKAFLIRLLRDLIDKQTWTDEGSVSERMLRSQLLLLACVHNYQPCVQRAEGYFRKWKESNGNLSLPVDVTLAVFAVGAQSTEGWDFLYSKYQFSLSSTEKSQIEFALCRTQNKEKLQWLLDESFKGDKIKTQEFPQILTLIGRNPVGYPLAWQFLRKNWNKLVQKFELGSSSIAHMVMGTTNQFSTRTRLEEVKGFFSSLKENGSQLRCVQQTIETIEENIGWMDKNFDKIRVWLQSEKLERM
An asterisk follows results filed as active; ? = inconclusive; . = no result shown; ! = not confirmed by another sample.

SMILES | DENV2 CPE rescue | PglD DTNB | SIRT5 block | E-selectin induc | ERAP1 HTS inh
Cc1cccc(-c2ccc([C@@H]3[C@@H](CO)N4CCCCN(S(=O)(=O)c5cccc(C)c5)C[C@H]34)cc2)c1 | -7 | -3 | 8 | -1 | 0
CC(=O)C1CCC2C3CCC4CC(=O)CCC4(C)C3C(C)(O)CC12C (stereo not drawn) | 4 | -3 | . | 1 | 1
O=C(CNC(=O)c1ccc(Br)o1)Nc1ccc(N2CCCCCC2)cc1 | -10 | -4 | -2 | . | -3
Cc1ccc(-c2ccc3c(c2)O[C@@H](CN(C)Cc2ccccc2)[C@@H](C)CN([C@@H](C)CO)S3(=O)=O)cc1 | ? | 0 | 32* | 0 | 3
CCCNC(=O)c1ccc2c(c1)CCN2S(C)(=O)=O | -4 | . | -4 | . | 2
Cn1c(=S)c2[nH]c(SCc3cccnc3)nc2n(C)c1=O | -6 | 2 | -2 | 0 | 3
CCCNC(=O)N1[C@@H](CO)[C@@H](c2ccccc2)[C@@H]1CNC(C)=O | -6 | 2 | 3 | 0 | 2
COc1ccc(CN(C)C[C@@H]2Oc3ccc(NC(=O)Nc4ccc5c(c4)OCO5)cc3C(=O)N([C@@H](C)CO)C[C@@H]2C)cc1 | 4 | 4 | 5 | 0 | -1
O=C(Nc1ccc(SC(F)F)cc1)C1CC(=O)N(Cc2ccccc2)C1 (stereo not drawn) | 22* | 0 | 6 | 1 | 7
O=S(=O)(c1ccc2c(c1)OCCO2)N1CCCN(S(=O)(=O)c2c(F)cccc2F)CC1 | 90* | -9 | 0 | 0 | -1
CCN1[C@H](C(=O)NCc2ccccc2)[C@@H](CO)[C@@H]2Cn3c(ccc(-c4ccncc4)c3=O)[C@@H]21 | 6 | -1 | 19* | 0 | 1
COc1ccc(NC(=O)Nc2ccc3c(c2)CC(=O)N([C@H](C)CO)C[C@@H](C)[C@@H](CN(C)C(=O)Nc2ccc(C(F)(F)F)cc2)O3)cc1 | -1 | 1 | . | . | .
CC1Sc2ccc(S(=O)(=O)CCC(=O)NC3CCCCCC3)cc2NC1=O (stereo not drawn) | 2 | 5 | 2 | 0 | 2
COc1cccc(C(NC(C)=O)c2nc(/C=C/c3ccccc3)cs2)c1 (stereo not drawn) | 30* | -6 | . | 0 | 0
CC#Cc1cc2c(cc1O)CCC1C2CCC2(C)C(O)CCC12 (stereo not drawn) | -3 | . | -3 | 1 | -1
Cc1nc(S/C(=C/c2ccc(-c3ccc(C(=O)O)cc3)o2)C(=O)O)n[nH]1 | -1 | -16 | 37* | 6 | .
CNC[C@H]1Oc2ccc(NS(=O)(=O)c3ccc(Cl)cc3)cc2C(=O)N([C@H](C)CO)C[C@H]1C | 28* | 1 | 1 | . | 5
O=C(Nc1cc(F)ccc1F)N1CC(=O)N2[C@H](C1)[C@H](c1ccc(C#CC3CCCCC3)cc1)[C@@H]2CO | -13 | . | 18* | 0 | -1
Cc1noc(C)c1NC(=O)Nc1ccc2c(c1)CC(=O)N([C@H](C)CO)C[C@@H](C)[C@@H](CN(C)Cc1ccc(C(=O)Nc3ccccc3N)cc1)O2 | -7 | . | . | -2 | -2
CN(CCc1ccccn1)C(=O)c1cccnc1Oc1ccccc1 | 7 | 1 | -3 | . | .
C=CCOC(=O)C1=C[C@@H](c2ccc(Br)cc2)C[C@@H](OCc2ccc(CO)cc2)O1 | -3 | -4 | 26*! | 0 | -5
CCc1cnc(N2[C@H](C#N)[C@@H](c3ccccc3)[C@@H]2CO)s1 | 2 | 2 | 3 | 3 | 0
COc1ccc(NC(=O)Nc2ccc3c(c2)C(=O)N([C@H](C)CO)C[C@H](C)[C@H](CN(C)Cc2ccccc2)O3)cc1 | -7 | -2 | 4 | 0 | -2
C[C@H](CO)N1C[C@H](C)[C@@H](CN(C)S(=O)(=O)c2ccc(F)cc2)Oc2ccc(NC(=O)CCN3CCOCC3)cc2C1=O | ? | -2 | 15*! | 0 | 2
Cc1cc2cc(CNC(=O)c3ccc(S(=O)(=O)N4CCCCC4)cc3)ccc2n1C | -12 | -4 | -1 | 82* | 2
SMILES | DENV2 CPE rescue | PglD DTNB | SIRT5 block | E-selectin induc | ERAP1 HTS inh
CCCN1C[C@@H](C)[C@H](OC)CN(C)C(=O)c2ccc(NC(=O)c3cccc(F)c3)cc2OC[C@H]1C | -15 | 0 | 6 | 0 | 2
Cc1cc(C(=O)CN2C(=O)C(=O)N(Cc3ccco3)C2=O)c(C)n1CCc1ccccc1 | 4 | -2 | 0 | . | -2
COCC(=O)N1[C@@H]2c3ccc(/C=C/c4ccccc4)c(=O)n3C[C@H]1[C@H](CO)[C@H]2C(=O)N1CCOCC1 | 6 | 4 | -103 | 0 | 108*
Cc1cc(N2CCCC2=O)ccc1S(=O)(=O)NCCOc1ccccc1 | . | -2 | -3 | . | -7
CC(=O)N1CCCCN2[C@H](CO)[C@@H](c3ccc(C#Cc4ccccc4F)cc3)[C@H]2C1 | 24* | 1 | 4 | 0 | -1
CCC(=O)Nc1ccc2c(c1)C(=O)N(C)C[C@H](OC)[C@@H](C)CN(C(=O)CC)[C@@H](C)CO2 | 63* | 3 | 2 | 0 | -2
Cc1ccc(S(=O)(=O)Nc2ccc3c(c2)C(=O)N([C@H](C)CO)C[C@@H](C)[C@@H](CN(C)Cc2ccc(C(F)(F)F)cc2)OCCCC[C@H](C)O3)cc1 | -17 | 1 | 20* | . | -1
O=C(C[C@@H]1C=C[C@H](NC(=O)Cc2ccccn2)[C@H](CO)O1)NCCCN1CCOCC1 | 33* | 0 | 7 | 0 | 2
C[C@@H]1CN([C@H](C)CO)C(=O)c2cc(NS(=O)(=O)c3ccc(F)cc3)ccc2O[C@@H](C)CCCCO[C@@H]1CN(C)CC1CCCCC1 | 8 | -2 | 19* | 0 | -1
COc1ccc(N2c3ccccc3CN(Cc3ccccc3)[C@@H](C)[C@H]2Cc2c(C)cccc2C)cc1 | 7 | . | -5 | 8 | .
COc1ccc(CN(C)C[C@H]2Oc3ccc(NC(=O)c4ccncc4)cc3CC(=O)N([C@H](C)CO)C[C@H]2C)cc1 | 0 | 3 | -7 | 0 | -1
Cc1cc(C)c(OCCOCCN(C)C)c(Br)c1 | -5 | . | -3 | 0 | 11
Cc1ccc(S(=O)(=O)N(C)C[C@@H]2OCCCC[C@@H](C)Oc3ccc(NS(=O)(=O)c4ccc(Cl)cc4)cc3C(=O)N([C@H](C)CO)C[C@H]2C)cc1 | -7 | 2 | 23* | 0 | 0
CCCC#Cc1ccc2c(c1)O[C@@H](CN(C)C(=O)c1cnccn1)[C@@H](C)CN([C@@H](C)CO)S2(=O)=O | 10 | -3 | 28* | 1 | 1
N#C[C@H]1[C@H](c2ccc(C#Cc3ccc(F)cc3)cc2)[C@H](CO)N1C(=O)Nc1ccc(F)cc1 | -19 | -1 | 6 | 0 | 0
COc1cc(NC(=O)COC(=O)CO/N=C(\C)c2ccc3c(c2)OCO3)cc(OC)c1OC | 1 | . | -1 | 180* | 3
O=C(O)c1ccccc1-c1ccc(/C=C/c2cc(C(F)(F)F)[nH]c(=O)n2)o1 | -3 | . | 7 | 28* | 19
O=C(Nn1c(-c2ccncc2)nc2ccccc2c1=O)c1ccc(Br)cc1 | -2 | . | -1 | . | 8
COc1ccc(C(=O)N/N=C(\C)CC(=O)Nc2ccc(N(C)C)cc2)c(OC)c1 | 116* | -1 | 0 | 0 | 11
CCOC(=O)c1sc2nc(CC(=O)OC)nc(NCc3ccc(F)cc3)c2c1C | . | 2 | . | . | .

High-throughput results deposited in PubChem BioAssay by Broad Institute.
